Where two headings read alike, the source gives them in different places. A value given as a limit tells only on which side of the number the result lay.

A word on the IC50: it is the concentration that inhibits the measured activity by half. Lower therefore signals higher potency.

Holding throughout (test): MTT assay, cytotoxicity/growth inhibition
(In general: Tetrazolium assays rely on reduction of a dye to a coloured formazan, in cell work by metabolically active cells.)

One data set deals with A549 (lung carcinoma). It counts as cell-based, human. Conditions: for Cytotoxic Activity (% Growth Inhibition): A549, 20 μM concentration, MTT, 48 h, 20 µM; for IC50 / inhibition at 20 µM: Homo sapiens; for IC50: A549; for inhibition at 20 µM: A549, 48 h. The gist of the method:
(§1)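 Cells were grown in RPMI (A549, HCT-116, PC-3) or DMEM (MCF-7) with 10% FBS at 37 °C and 5% CO2. Seeding per well was […] and PC-3 8 × 10^4 cells. […] MTT 250 μg/mL, 4 h; DMSO; A570; triplicate; mean ± SE.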

Data set [1] has as its system PC-3 (prostate carcinoma). It counts as cell-based. Conditions: Homo sapiens; for inhibition at 20 µM: 48 h, read-out: Cytotoxic Activity (% Growth Inhibition). The gist of the method: as §1
In a further data set the test system is MCF-7 (breast carcinoma). It counts as cell-based. Conditions: Homo sapiens; for IC50: MCF7; for inhibition at 20 µM: MCF7, 48 h, read-out: Cytotoxic Activity (% Growth Inhibition). The gist of the method:
as §1

In data set [2] the test system is HCT-116 (colon carcinoma). The class given is cell-based. Conditions: Homo sapiens; for IC50: HCT-116; for inhibition at 20 µM: HCT-116, 48 h, read-out: Cytotoxic Activity (% Growth Inhibition). The gist of the method:
as §1

[3] abbreviates: read-out: Cytotoxic Activity (% Growth Inhibition), A549, 20 μM concentration, MTT, 48 h.

Take `C[C@@]12COC(c3ccccc3)O[C@@H]1CC[C@]1(C)C2CC=C(COC(=O)c2ccccc2)[C@H]1/C=C/C1=CCOC1=O` (stereo partly drawn) [Compound 8a, ((4aR,6aR,7S,10bR)-6a,10b-Dimethyl-7-((E)-2-(2-oxo-2,5-dihydrofuran-3-yl)vinyl)-3-phenyl-4a,5,6,6a,7,10,10a,10b-octahydro-1H-naphtho[2,1-d][1,3]dioxin-8-yl)methyl Benzoate]: in the data set on A549 (lung carcinoma), the “Cytotoxic Activity (% Growth Inhibition)” value is on record as 72.82 ± 0.05%. Moreover, the IC50 in the data set with A549 (lung carcinoma) is 10.6 µM; in data set [1] it was greater than 20 µM; in the data set on MCF-7 (breast carcinoma), greater than 20 µM; in data set [2], greater than 20 µM. Further, the inhibition at 20 µM worked out at 72% in the data set on A549 (lung carcinoma) (setting [3]), 0% in data set [1], 9.68 ± 0.14% in the data set on MCF-7 (breast carcinoma) and 21.12 ± 0.19% in data set [2].

Take `Cc1ccc(CC(=O)OCC2=CCC3[C@]4(C)COC(c5ccccc5)O[C@@H]4CC[C@@]3(C)[C@@H]2/C=C/C2=CCOC2=O)cc1` (stereo partly drawn) [Compound 8t, ((4aR,6aR,7S,10bR)-6a,10b-Dimethyl-7-((E)-2-(2-oxo-2,5-dihydrofuran-3-yl)vinyl)-3-phenyl-4a,5,6,6a,7,10,10a,10b-octahydro-1H-naphtho[2,1-d][1,3]dioxin-8-yl)methyl 2-(p-Tolyl)acetate]: the inhibition at 20 µM in the data set with A549 (lung carcinoma) (setting [3]) was determined as 48.9 ± 0.73%; in data set [1], 69.5 ± 0.74%; in the data set on MCF-7 (breast carcinoma), 27 ± 0.29%; in data set [2], 45.9 ± 0.86%.

Turning to `C[C@@]12COC(c3ccccc3)O[C@@H]1CC[C@]1(C)C2CC=C(COC(=O)Cc2ccccc2)[C@H]1/C=C/C1=CCOC1=O` (stereo partly drawn) [Compound 8o, ((4aR,6aR,7S,10bR)-6a,10b-Dimethyl-7-((E)-2-(2-oxo-2,5-dihydrofuran-3-yl)vinyl)-3-phenyl-4a,5,6,6a,7,10,10a,10b-octahydro-1H-naphtho[2,1-d][1,3]dioxin-8-yl)methyl 2-Phenylacetate], the inhibition at 20 µM in the data set on A549 (lung carcinoma) (read-out: Cytotoxic Activity (% Growth Inhibition)) was determined as 20.13 ± 0.02%; in data set [1], 0%; in the data set on MCF-7 (breast carcinoma), 32.09 ± 0.08%; in data set [2], 24.97 ± 0.16%.

With `COc1cc(OC)cc(C(=O)OCC2=CCC3[C@]4(C)COC(c5ccccc5)O[C@@H]4CC[C@@]3(C)[C@@H]2/C=C/C2=CCOC2=O)c1` (stereo partly drawn) [Compound 8j, ((4aR,6aR,7S,10bR)-6a,10b-Dimethyl-7-((E)-2-(2-oxo-2,5-dihydrofuran-3-yl)vinyl)-3-phenyl-4a,5,6,6a,7,10,10a,10b-octahydro-1H-naphtho[2,1-d][1,3]dioxin-8-yl)methyl 3,5-Dimethoxybenzoate], the “Cytotoxic Activity (% Growth Inhibition)” value with A549 (lung carcinoma) came to 51 ± 0.48%. In addition, the inhibition at 20 µM was less than 52% with A549 (lung carcinoma) (setting [3]), 55.8 ± 0.49% in data set [1], 48 ± 0.91% in the data set on MCF-7 (breast carcinoma) and 47.2 ± 0.75% in data set [2].

As for `Cc1ccc(CC(=O)OCC2=CCC3[C@](C)(CO)[C@H](O)CC[C@@]3(C)[C@@H]2/C=C/C2=CCOC2=O)cc1` (stereo partly drawn) [Compound 9t, ((1S,5R,6R,8aR)-6-Hydroxy-5-(hydroxymethyl)-5,8a-dimethyl-1-((E)-2-(2-oxo-2,5-dihydrofuran-3-yl)vinyl)-1,4,4a,5,6,7,8,8a-octahydronaphthalen-2-yl)methyl 2-(p-Tolyl)acetate], the inhibition at 20 µM in the data set with A549 (lung carcinoma) (setting [3]) was determined as 49.7 ± 0.92%; in data set [1], 52 ± 0.85%; in the data set on MCF-7 (breast carcinoma), 5.2 ± 0.5%; in data set [2], 13.9 ± 0.64%.

As to `CCCCCCCCCCCC(=O)OCC1=CCC2[C@]3(C)COC(c4ccccc4)O[C@@H]3CC[C@@]2(C)[C@@H]1/C=C/C1=CCOC1=O` (stereo partly drawn) [Compound 8y, ((4aR,6aR,7S,10bR)-6a,10b-Dimethyl-7-((E)-2-(2-oxo-2,5-dihydrofuran-3-yl)vinyl)-3-phenyl-4a,5,6,6a,7,10,10a,10b-octahydro-1H-naphtho[2,1-d][1,3]dioxin-8-yl)methyl Dodecanoate], the IC50 is 11 µM in the data set on A549 (lung carcinoma), greater than 20 µM in data set [1], 20 µM in the data set with MCF-7 (breast carcinoma) and greater than 20 µM in data set [2]. Further, the inhibition at 20 µM in the data set on A549 (lung carcinoma) (setting [3]) was found to be 71 ± 0.77%; in data set [1], 32 ± 0.66%; in the data set on MCF-7 (breast carcinoma) it was 51 ± 0.35%; in data set [2], 40.1 ± 0.8%.

On to `COc1cccc(C(=O)OCC2=CCC3[C@]4(C)COC(c5ccccc5)O[C@@H]4CC[C@@]3(C)[C@@H]2/C=C/C2=CCOC2=O)c1` (stereo partly drawn) [Compound 8b, ((4aR,6aR,7S,10bR)-6a,10b-Dimethyl-7-((E)-2-(2-oxo-2,5-dihydrofuran-3-yl)vinyl)-3-phenyl-4a,5,6,6a,7,10,10a,10b-octahydro-1H-naphtho[2,1-d][1,3]dioxin-8-yl)methyl 3-Methoxybenzoate], for which, in the data set on A549 (lung carcinoma), the “Cytotoxic Activity (% Growth Inhibition)” value is recorded as 48.88 ± 0.17%. For the same compound, the inhibition at 20 µM in the data set with A549 (lung carcinoma) (setting [3]) is less than 52%; in data set [1] it was 0%; in the data set on MCF-7 (breast carcinoma), 6.04 ± 0.12%; in data set [2], 11.72 ± 0.11%.

Take `C[C@]1(CO)C2CC=C(COC(=O)Cc3ccc(Cl)cc3)[C@@H](/C=C/C3=CCOC3=O)[C@]2(C)CC[C@H]1O` (stereo partly drawn) [Compound 9q, ((1S,5R,6R,8aR)-6-Hydroxy-5-(hydroxymethyl)-5,8a-dimethyl-1-((E)-2-(2-oxo-2,5-dihydrofuran-3-yl)vinyl)-1,4,4a,5,6,7,8,8a-octahydronaphthalen-2-yl)methyl 2-(4-Chlorophenyl)acetate]: the inhibition at 20 µM in the data set with A549 (lung carcinoma) (setting [3]) turned out to be 47.2 ± 0.85%; in data set [1], 38 ± 0.96%; in the data set on MCF-7 (breast carcinoma), 28 ± 0.87%; in data set [2], 19.3 ± 0.97%.

`C[C@]1(CO)C2CC=C(COC(=O)c3cccc(C(F)(F)F)c3)[C@@H](/C=C/C3=CCOC3=O)[C@]2(C)CC[C@H]1O` (stereo partly drawn) [Compound 9h, ((1S,5R,6R,8aR)-6-Hydroxy-5-(hydroxymethyl)-5,8a-dimethyl-1-((E)-2-(2-oxo-2,5-dihydrofuran-3-yl)vinyl)-1,4,4a,5,6,7,8,8a-octahydronaphthalen-2-yl)methyl 3-(Trifluoromethyl)benzoate]: the inhibition at 20 µM in the data set with A549 (lung carcinoma) (setting [3]) amounted to 28.81 ± 0.03%; in data set [1], 29 ± 1.4%; in the data set on MCF-7 (breast carcinoma), 30.4 ± 0.36%; in data set [2], 3.31 ± 0.13%.

`CCCCCCCC(=O)OCC1=CCC2[C@](C)(CO)[C@H](O)CC[C@@]2(C)[C@@H]1/C=C/C1=CCOC1=O` (stereo partly drawn) [Compound 9w, ((1S,5R,6R,8aR)-6-Hydroxy-5-(hydroxymethyl)-5,8a-dimethyl-1-((E)-2-(2-oxo-2,5-dihydrofuran-3-yl)vinyl)-1,4,4a,5,6,7,8,8a-octahydronaphthalen-2-yl)methyl Octanoate]: the inhibition at 20 µM came to 16.8 ± 0.93% in the data set on A549 (lung carcinoma) (setting [3]), 67 ± 0.75% in data set [1], 25 ± 0.36% with MCF-7 (breast carcinoma) and 23.9 ± 0.58% in data set [2].

Regarding `C[C@@]12COC(c3ccccc3)O[C@@H]1CC[C@]1(C)C2CC=C(COC(=O)c2cccc(F)c2)[C@H]1/C=C/C1=CCOC1=O` (stereo partly drawn) [Compound 8c, ((4aR,6aR,7S,10bR)-6a,10b-Dimethyl-7-((E)-2-(2-oxo-2,5-dihydrofuran-3-yl)vinyl)-3-phenyl-4a,5,6,6a,7,10,10a,10b-octahydro-1H-naphtho[2,1-d][1,3]dioxin-8-yl)methyl 3-Fluorobenzoate], the inhibition at 20 µM in the data set with A549 (lung carcinoma) (setting [3]) is 41.7 ± 0.45%; in data set [1] it was 0%; with MCF-7 (breast carcinoma), 2.06 ± 0.04%; in data set [2] it was 19.3 ± 0.37%.

As for `COc1cc(OC)cc(C(=O)OCC2=CCC3[C@](C)(CO)[C@H](O)CC[C@@]3(C)[C@@H]2/C=C/C2=CCOC2=O)c1` (stereo partly drawn) [Compound 9j, ((1S,5R,6R,8aR)-6-Hydroxy-5-(hydroxymethyl)-5,8a-dimethyl-1-((E)-2-(2-oxo-2,5 dihydrofuran-3-yl)vinyl)-1,4,4a,5,6,7,8,8a-octahydronaphthalen-2-yl)methyl 3,5-Dimethoxybenzoate], the IC50 was greater than 20 µM in the data set with A549 (lung carcinoma), 6.1 µM in data set [1], 16.6 µM in the data set on MCF-7 (breast carcinoma) and greater than 20 µM in data set [2]. The inhibition at 20 µM was determined as 8.7 ± 0.45% in the data set with A549 (lung carcinoma) (setting [3]), 70 ± 0.82% in data set [1], 51 ± 0.49% in the data set with MCF-7 (breast carcinoma) and 23.9 ± 0.49% in data set [2].

For `C[C@]1(CO)C2CC=C(COC(=O)c3ccc(Br)cc3F)[C@@H](/C=C/C3=CCOC3=O)[C@]2(C)CC[C@H]1O` (stereo partly drawn) [Compound 9m, ((1S,5R,6R,8aR)-6-Hydroxy-5-(hydroxymethyl)-5,8a-dimethyl-1-((E)-2-(2-oxo-2,5-dihydrofuran-3-yl)vinyl)-1,4,4a,5,6,7,8,8a-octahydronaphthalen-2-yl)methyl 4-Bromo-2-fluorobenzoate], the IC50 was greater than 20 µM with A549 (lung carcinoma), 7.6 µM in data set [1], greater than 20 µM with MCF-7 (breast carcinoma) and greater than 20 µM in data set [2]. Besides, the inhibition at 20 µM with A549 (lung carcinoma) (setting [3]) was found to be 14.9 ± 0.24%; in data set [1] it was 78.9 ± 0.96%; in the data set on MCF-7 (breast carcinoma), 8 ± 0.85%; in data set [2] it was 23.1 ± 0.84%.

With `C[C@@]12COC(c3ccccc3)O[C@@H]1CC[C@]1(C)C2CC=C(COC(=O)Cc2ccc(Cl)cc2)[C@H]1/C=C/C1=CCOC1=O` (stereo partly drawn) [Compound 8q, ((4aR,6aR,7S,10bR)-6a,10b-Dimethyl-7-((E)-2-(2-oxo-2,5-dihydrofuran-3-yl)vinyl)-3-phenyl-4a,5,6,6a,7,10,10a,10b-octahydro-1H-naphtho[2,1-d][1,3]dioxin-8-yl)methyl 2-(4-Chlorophenyl)acetate], the inhibition at 20 µM with A549 (lung carcinoma) (setting [3]) stood at 11 ± 1%; in data set [1] it was 39 ± 0.82%; with MCF-7 (breast carcinoma), 46 ± 0.72%; in data set [2], 36.1 ± 0.96%.
